What was measured:
[1] = biological target: 5-hydroxytryptamine receptor 4 (Cavia porcellus) (UniProt O70528); experiment: Displacement of [3H]GR-113808 from 5HT4 receptor in guinea pig striatum membrane at 10 nM; assay type: cell membranes
Method in brief: (§1)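 Guinea pig membranes (15 µg protein/mL) incubated 30 min at 37 °C with 0.6 nM [3H]GR113808 in 50 mM HEPES, pH 7.4, with fixed test concentrations. Nonspecific binding defined with 10 µM serotonin.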

[2] = biological target: 5-hydroxytryptamine receptor 4 (Cavia porcellus) (UniProt O70528); experiment: Displacement of [3H]GR-113808 from 5HT4 receptor in guinea pig striatum membrane at 1 uM; assay type: cell membranes; method in brief: as §1
[3] = biological target: 5-hydroxytryptamine receptor 4 (Cavia porcellus, UniProt O70528); experiment: Displacement of [3H]GR-113808 from 5HT4 receptor in guinea pig striatum membrane; assay type: cell membranes; method in brief: as §1
[4] = biological target: T1, 5-hydroxytryptamine receptor 3A (Homo sapiens, UniProt P46098); experiment: Binding affinity at 5HT3 receptor
T1 sequence (P46098 whole entry): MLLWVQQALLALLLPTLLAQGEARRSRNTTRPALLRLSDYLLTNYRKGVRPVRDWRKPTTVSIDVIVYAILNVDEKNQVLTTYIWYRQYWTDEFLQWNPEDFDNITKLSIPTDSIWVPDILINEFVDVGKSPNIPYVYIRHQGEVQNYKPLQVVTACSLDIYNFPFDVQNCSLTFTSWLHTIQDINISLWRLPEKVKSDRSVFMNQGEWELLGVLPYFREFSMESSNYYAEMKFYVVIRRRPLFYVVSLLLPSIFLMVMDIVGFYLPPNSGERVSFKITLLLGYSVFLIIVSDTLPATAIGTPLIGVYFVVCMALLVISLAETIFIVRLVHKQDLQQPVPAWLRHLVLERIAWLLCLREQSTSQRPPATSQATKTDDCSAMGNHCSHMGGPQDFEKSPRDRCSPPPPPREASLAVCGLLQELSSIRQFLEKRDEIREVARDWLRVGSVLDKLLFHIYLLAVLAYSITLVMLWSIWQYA

[5] = biological target: 5-hydroxytryptamine receptor 4 (Homo sapiens, UniProt Q13639); experiment: Binding affinity at 5HT4 receptor
Chain of 5-hydroxytryptamine receptor 4 (Homo sapiens, UniProt Q13639) (Q13639 whole entry): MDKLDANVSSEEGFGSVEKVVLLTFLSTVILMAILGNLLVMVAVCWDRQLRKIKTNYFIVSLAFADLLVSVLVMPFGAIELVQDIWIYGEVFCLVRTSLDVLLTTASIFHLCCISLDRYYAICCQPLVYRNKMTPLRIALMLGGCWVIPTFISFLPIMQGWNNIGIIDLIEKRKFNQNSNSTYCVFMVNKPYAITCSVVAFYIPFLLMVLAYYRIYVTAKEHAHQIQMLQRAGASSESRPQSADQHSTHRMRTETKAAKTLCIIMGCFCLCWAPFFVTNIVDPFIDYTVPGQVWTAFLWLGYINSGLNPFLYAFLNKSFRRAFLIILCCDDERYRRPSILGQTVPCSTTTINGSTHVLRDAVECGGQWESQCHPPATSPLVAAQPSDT

Chain of 5-hydroxytryptamine receptor 4 (Cavia porcellus, UniProt O70528) (O70528 whole entry): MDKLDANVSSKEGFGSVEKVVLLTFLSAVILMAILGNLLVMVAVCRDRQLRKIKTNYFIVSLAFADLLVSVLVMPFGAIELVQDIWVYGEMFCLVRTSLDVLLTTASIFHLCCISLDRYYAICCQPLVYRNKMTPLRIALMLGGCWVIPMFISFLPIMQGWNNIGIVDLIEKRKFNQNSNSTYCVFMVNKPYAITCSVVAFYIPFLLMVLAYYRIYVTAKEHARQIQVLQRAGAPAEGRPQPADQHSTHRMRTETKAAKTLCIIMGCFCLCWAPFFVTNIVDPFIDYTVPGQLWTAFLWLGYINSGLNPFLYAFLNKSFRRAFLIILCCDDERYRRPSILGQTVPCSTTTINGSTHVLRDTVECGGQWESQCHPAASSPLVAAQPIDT
Chain of 5-hydroxytryptamine receptor 4 (Cavia porcellus) (O70528 whole entry): as above

Row | SMILES | inhibition [1] | inhibition [2] | Ki [3] | Ki [4] | Ki [5]
1 | c1ccc(CN2CCN(CCOc3nc4ccsc4n4cccc34)CC2)cc1 | 0% | 13% |  |  | 
2 | C=CCN1CCC(COc2nc3scc(C)c3n3cccc23)CC1 | 26% | 100% | 8.51 nM |  | 
3 | c1cc2c(OCC3CCCCN3)nc3ccsc3n2c1 (configuration not stated) | 18% | 90% |  |  | 
4 | CCCCN1CCC(COc2nc3scc(C)c3n3cccc23)CC1 | 75% | 100% | 5.37 nM |  | 
5 | Cc1csc2nc(OCC3CCN(C(C)C)CC3)c3cccn3c12 | 30% | 100% | 6.46 nM |  | 
6 | Cc1csc2nc(OCC3CCN(C)CC3)c3cccn3c12 | 13% | 100% |  |  | 
7 | CCCCN1CCC(COC(=O)c2cc(Cl)c(N)c3c2OCCO3)CC1 |  |  |  | 158 nM | 0.0158 nM
8 | CCCN1CCCCC1CCOc1nc2ccsc2n2cccc12 (configuration not stated) | 0% | 72% |  |  | 
9 | c1cc2c(OCCN3CCNCC3)nc3ccsc3n2c1 | 0% | 38% |  |  | 
10 | CNCCOc1nc2ccsc2n2cccc12 | 9% | 7% |  |  | 
11 | CCCCCNC(=N)N/N=C/c1c[nH]c2ccc(OC)cc12 [TEGASEROD] |  |  |  | > 10000 nM | 3.98 nM
12 | C=CCCN1CCC(COc2nc3scc(C)c3n3cccc23)CC1 | 28% | 100% | 11.2 nM |  | 
13 | CCN(CC)CCOC(=O)c1cc(Cl)c(N)cc1OC |  |  |  | 126 nM | 
14 | CCC(C)N1CCC(COc2nc3ccsc3n3cccc23)CC1 (configuration not stated) | 2% | 56% |  |  | 
15 | CCN1CCC(COc2nc3scc(C)c3n3cccc23)CC1 | 30% | 100% | 9.55 nM |  | 
16 | CN1CCC(COc2nc3sccc3n3cccc23)CC1 | 20% | 100% | 38 nM |  | 
17 | c1cc2c(OCCCN3CCNCC3)nc3ccsc3n2c1 | 14% | 75% |  |  | 
18 | CCN1CCC(COc2nc3sccc3n3cccc23)CC1 | 0% | 92% |  |  | 
19 | c1cc2c(OC3CN4CCC3CC4)nc3ccsc3n2c1 (configuration not stated) | 11% | 53% |  |  | 

Row | SMILES | inhibition [1] | inhibition [2] | Ki [3] | Ki [4] | Ki [5]
20 | CCCCN1CCCC(COc2nc3ccsc3n3cccc23)C1 (configuration not stated) | 0% | 82% |  |  | 
21 | CN(CCOc1nc2ccsc2n2cccc12)Cc1ccccc1 | 2% | 20% |  |  | 
22 | C=CCCN1CCC(COc2nc3ccsc3n3cccc23)CC1 | 23% | 100% | 37.2 nM |  | 
23 | CCC(C)N1CCC(COc2nc3scc(C)c3n3cccc23)CC1 (configuration not stated) | 18% | 100% |  |  | 
24 | CN1[C@@H]2CC[C@H]1C[C@@H](OC(=O)c1c[nH]c3ccccc13)C2 [TROPISETRON] |  |  |  |  | 200 nM
25 | CCCN1CCCC(COc2nc3ccsc3n3cccc23)C1 (configuration not stated) | 0% | 91% |  |  | 
26 | c1cc2c(OCCN3CCCCC3)nc3ccsc3n2c1 | 5% | 73% | 417 nM |  | 
27 | CCCCN1CCC(CNC(=O)c2c3n(c4ccccc24)CCCO3)CC1 [PIBOSEROD] |  |  |  | > 1000 nM | 
28 | c1cc2c(OCC3CCNCC3)nc3ccsc3n2c1 | 8% | 74% |  |  | 
29 | CCCCN1CCC(COc2nc3sccc3n3cccc23)CC1 | 56% | 100% | 20.9 nM |  | 
30 | Cc1csc2nc(OCCCN3CCCCC3)c3cccn3c12 | 26% | 100% | 12.9 nM |  | 
31 | COc1cc(N)c(Cl)cc1C(=O)OCCCN1CCCCC1 |  |  |  | 2000 nM | 31.6 nM
32 | CN1CCC(COc2nc3ccsc3n3cccc23)CC1 | 0% | 100% | 58.9 nM |  | 
33 | c1cc2c(OCCCN3CCCC3)nc3ccsc3n2c1 | 15% | 100% | 74.1 nM |  | 
34 | CCCCCN1CCC(COc2nc3scc(C)c3n3cccc23)CC1 | 20% | 100% |  |  | 
35 | CCCN1CCN(CCOc2nc3ccsc3n3cccc23)CC1 | 0% | 72% |  |  | 
36 | c1cc2c(OCCN3CCCC3)nc3ccsc3n2c1 | 7% | 60% |  |  | 
37 | CCCCN1CCN(CCOc2nc3ccsc3n3cccc23)CC1 | 12% | 66% |  |  | 
38 | c1ccc(CN2CCC(COc3nc4ccsc4n4cccc34)CC2)cc1 | 0% | 100% | 63.1 nM |  | 

Row | SMILES | inhibition [1] | inhibition [2] | Ki [3] | Ki [4] | Ki [5]
39 | NCCOc1nc2ccsc2n2cccc12 | 0% | 0% |  |  | 
40 | CCN(CC)CCCCOc1nc2ccsc2n2cccc12 | 34% | 100% | 16.2 nM |  | 
41 | CCCCN1CCC(Oc2nc3ccsc3n3cccc23)CC1 | 1% | 50% |  |  | 
42 | Cc1csc2nc(OCC3CCN(Cc4ccccc4)CC3)c3cccn3c12 | 11% | 100% |  |  | 
43 | c1cc2c(OCCCCN3CCCCC3)nc3ccsc3n2c1 | 16% | 100% | 57.5 nM |  | 
44 | CCCCCN1CCC(COc2nc3ccsc3n3cccc23)CC1 | 55% | 99% | 25.7 nM |  | 
45 | c1cc2c(OCCCN3CCCCC3)nc3ccsc3n2c1 | 30% | 100% | 52.5 nM |  | 
46 | C=CCN1CCC(COc2nc3sccc3n3cccc23)CC1 | 49% | 99% | 29.5 nM |  | 
47 | C=CCN1CCC(COc2nc3ccsc3n3cccc23)CC1 | 32% | 95% | 8.71 nM |  | 
48 | CCCCCN1CCC(COc2nc3sccc3n3cccc23)CC1 | 13% | 100% | 49 nM |  | 
49 | CCCN1CCC(Oc2nc3ccsc3n3cccc23)CC1 | 10% | 67% |  |  | 
50 | c1cc2c(OC3CCNCC3)nc3ccsc3n2c1 | 0% | 26% |  |  | 
51 | CCCN1CCC(COc2nc3ccsc3n3cccc23)CC1 | 97% | 100% | 16.2 nM |  | 
52 | c1cc2c(OCCC3CCCCN3)nc3ccsc3n2c1 (configuration not stated) | 5% | 90% | 617 nM |  | 
53 | COCCCN1CCC(NC(=O)c2cc(Cl)c(N)c3c2OCC3)CC1 [PRUCALOPRIDE] |  |  |  | 3980 nM | 
54 | c1cc2c(OCCN3CCOCC3)nc3ccsc3n2c1 | 12% | 18% |  |  | 
55 | CCCN1CCC(COc2nc3sccc3n3cccc23)CC1 | 54% | 100% | 11.7 nM |  | 
56 | CC(C)N1CCC(COc2nc3ccsc3n3cccc23)CC1 | 38% | 100% | 18.2 nM |  | 
